For series [1], the system named is Rattus norvegicus. The series can be described thus: Anti-inflammatory activity in rat assessed as inhibition of carrageenan-induced paw edema at 10 mg/kg, po administered 30 mins before carrageenan challenge measured after 5 hrs relative to control. In kind it is functional. The gist of the method: (§1)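 Male rats were dosed orally with agents suspended in 0.5% Na CMC, 30 min before 0.1 mL of 1% (w/v) carrageenan was injected into the right hind paw. Thickness of both paws was measured 1, 3 and 5 h after injection. Activity was calculated as percent decrease in edema thickness relative to the carrageenan-induced edema. Data given as mean ± SD with non-parametric comparison, P < 0.05.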

For series [2], the system named is Rattus norvegicus. Briefly: Anti-inflammatory activity in rat assessed as inhibition of carrageenan-induced paw edema at 10 mg/kg, po administered 30 mins before carrageenan challenge measured after 3 hrs relative to control. It counts as functional. Summed up: as §1
Series [3] has as its system Rattus norvegicus. Briefly: Anti-inflammatory activity in rat assessed as inhibition of carrageenan-induced paw edema at 10 mg/kg, po administered 30 mins before carrageenan challenge measured after 1 hr relative to control. It counts as functional. The gist of the method:
as §1
On the technique in general: Carrageenan injected into the paw causes an acute inflammation.

Series [4] concerns Rattus norvegicus. Briefly: Analgesic activity in rat assessed as pain threshold time at 10 mg/kg, po measured at 0.5 hr post dose by hot plate method (reference value: 19.1 to 21.2 sec). It counts as functional. A general note: In hot-plate and tail-flick tests a longer latency is read as antinociception.
For series [5], the system named is Rattus norvegicus. Briefly: Analgesic activity in rat assessed as pain threshold time at 10 mg/kg, po measured at 1.5 hrs post dose by hot plate method (reference value: 19.1 to 21.2 sec). It counts as functional.
Series [6] concerns Rattus norvegicus. The series can be described thus: Analgesic activity in rat assessed as pain threshold time at 10 mg/kg, po measured at 1 hr post dose by hot plate method (reference value: 19.1 to 21.2 sec). In kind it is functional.
In series [7] the target is T1, Prostaglandin G/H synthase 1 (Ovis aries, UniProt P05979).
T1 sequence (P05979 whole entry): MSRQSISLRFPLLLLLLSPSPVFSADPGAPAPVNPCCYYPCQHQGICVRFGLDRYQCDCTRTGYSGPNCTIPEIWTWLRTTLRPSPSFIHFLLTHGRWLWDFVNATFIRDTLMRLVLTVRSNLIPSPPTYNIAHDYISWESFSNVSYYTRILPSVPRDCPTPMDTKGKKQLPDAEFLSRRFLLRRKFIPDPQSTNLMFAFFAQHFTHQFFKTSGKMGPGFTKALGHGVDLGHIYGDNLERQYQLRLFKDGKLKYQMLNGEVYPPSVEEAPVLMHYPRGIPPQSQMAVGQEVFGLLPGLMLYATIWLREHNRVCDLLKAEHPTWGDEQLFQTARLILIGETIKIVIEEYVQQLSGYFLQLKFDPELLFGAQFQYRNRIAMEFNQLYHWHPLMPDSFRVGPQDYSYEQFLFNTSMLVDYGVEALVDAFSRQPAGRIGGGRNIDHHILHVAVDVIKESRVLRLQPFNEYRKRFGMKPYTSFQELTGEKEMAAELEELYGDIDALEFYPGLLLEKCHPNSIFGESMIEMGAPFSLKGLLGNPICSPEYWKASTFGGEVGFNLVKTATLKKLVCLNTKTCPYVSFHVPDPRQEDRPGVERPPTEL
The series can be described thus: Inhibition of ovine COX1 by enzyme immunoassay.

For series [8], the system named is Rattus norvegicus. The series can be described thus: Anti-inflammatory activity in rat assessed as inhibition of carrageenan-induced paw edema at 5 mg/kg, po administered 30 mins before carrageenan challenge measured after 1 hr relative to control. In kind it is functional. Summed up: as §1
For series [9], the system named is Rattus norvegicus. The series can be described thus: Anti-inflammatory activity in po dosed rat assessed as inhibition of carrageenan-induced paw edema administered 30 mins before carrageenan challenge measured after 1 to 5 hrs. In kind it is functional, organism-based. The gist of the method:
as §1

The test system of series [10] is Rattus norvegicus. Briefly: Anti-inflammatory activity in rat assessed as inhibition of carrageenan-induced paw edema at 5 mg/kg, po administered 30 mins before carrageenan challenge measured after 3 hrs relative to control. It counts as functional. The gist of the method:
as §1

Series [11] has as its system Rattus norvegicus. Briefly: Anti-inflammatory activity in rat assessed as inhibition of carrageenan-induced paw edema at 20 mg/kg, po administered 30 mins before carrageenan challenge measured after 3 hrs relative to control. It counts as functional. The gist of the method:
as §1

Series [12] has as its system Rattus norvegicus. Briefly: Anti-inflammatory activity in rat assessed as inhibition of carrageenan-induced paw edema at 20 mg/kg, po administered 30 mins before carrageenan challenge measured after 5 hrs relative to control. It counts as functional. The gist of the method:
as §1

The nature of series [13]: Ulcerogenecity in rat carrageenan-induced inflammation model assessed as stomach mucosal damage by measuring lesions at 5 to 20 mg/kg, po administered 30 mins before carrageenan challenge measured after 1 to 5 hrs by macroscopic analysis. In kind it is ADME, organism-based. The conditions noted are these: in vivo.
Series [14] deals with Rattus norvegicus. Briefly: Anti-inflammatory activity in rat assessed as inhibition of carrageenan-induced paw edema at 5 mg/kg, po administered 30 mins before carrageenan challenge measured after 5 hrs relative to control. It counts as functional. The gist of the method: as §1
In series [15] the test system is Rattus norvegicus. The series can be described thus: Anti-inflammatory activity in rat assessed as inhibition of carrageenan-induced paw edema at 20 mg/kg, po administered 30 mins before carrageenan challenge measured after 1 hr relative to control. In kind it is functional. Summed up: as §1

The term inhibition in vivo denotes the relative decrease from the control value, in per cent. Regarding `COc1cccc(N2CCN(Cc3ccc4c(c3)OCCO4)CC2)c1`, the inhibition in vivo at 10 mg/kg was 40% in the series with Rattus norvegicus [1], 62% in the series with Rattus norvegicus [2] and 45% in the series on Rattus norvegicus [3].
With `c1ccc(N2CCN(Cc3ccc4c(c3)OCCO4)CC2)nc1`, the inhibition in vivo at 10 mg/kg with Rattus norvegicus [1] amounted to 35%; in the series on Rattus norvegicus [2] it was 55%; in the series on Rattus norvegicus [3] it was 40%.
Consider `Fc1ccc(N2CCN(Cc3ccc4c(c3)OCCO4)CC2)cc1`, for which the Time is reported as 21.5 s in the series on Rattus norvegicus [4], 19.9 s with Rattus norvegicus [5] and 20.7 s with Rattus norvegicus [6]. The inhibition in vivo at 10 mg/kg in the series with Rattus norvegicus [1] was 57%; in the series with Rattus norvegicus [2] it was 82%; with Rattus norvegicus [3] it was 62%.
As a reminder, the IC50 is the concentration needed to halve the response being measured. A higher IC50 goes with weaker potency in that assay. Consider `FC(F)(F)c1cccc(N2CCN(Cc3ccc4c(c3)OCCO4)CC2)c1`, for which the Time with Rattus norvegicus [4] was found to be 26.4 s; with Rattus norvegicus [5] it was 23.1 s; in the series with Rattus norvegicus [6] it was 24.7 s. The inhibition in vivo at 10 mg/kg was 68% with Rattus norvegicus [1], 91 to 92% in the series on Rattus norvegicus [2] and 76 to 78% in the series with Rattus norvegicus [3]. The compound also gave an IC50 in series [7] of 8.35 µM. For the same compound, the inhibition in vivo at 5 mg/kg in the series with Rattus norvegicus [8] was determined as 56%; with Rattus norvegicus [10] it was 73%; in the series on Rattus norvegicus [14], 50%. The inhibition result in the series with Rattus norvegicus [9] is “Dose-dependent effect”. Besides, the values for the inhibition in vivo at 20 mg/kg in the series on Rattus norvegicus [11], in the series on Rattus norvegicus [12] and in the series on Rattus norvegicus [15] were 95%, 75% and 78%, respectively. For the same compound, the Activity entry in [13] is on record as “Non-Toxic”.
`Cc1ccc(N2CCN(Cc3ccc4c(c3)OCCO4)CC2)c(C)c1`: the inhibition in vivo at 10 mg/kg with Rattus norvegicus [1] was determined as 11%; in the series with Rattus norvegicus [2], 28%; in the series on Rattus norvegicus [3], 16%.
Regarding `COc1ccc(N2CCN(Cc3ccc4c(c3)OCCO4)CC2)cc1`, the values for the Time in the series on Rattus norvegicus [4], in the series with Rattus norvegicus [5] and in the series on Rattus norvegicus [6] were 24.6 s, 22.3 s and 23.3 s, respectively. The inhibition in vivo at 10 mg/kg is 63% in the series on Rattus norvegicus [1], 88% with Rattus norvegicus [2] and 71% with Rattus norvegicus [3].
For the compound `c1ccc(C(c2ccccc2)N2CCN(Cc3ccc4c(c3)OCCO4)CC2)cc1`, the inhibition in vivo at 10 mg/kg was 19% in the series with Rattus norvegicus [1], 27% with Rattus norvegicus [2] and 15% in the series on Rattus norvegicus [3].
Consider `Clc1cccc(N2CCN(Cc3ccc4c(c3)OCCO4)CC2)c1Cl`, for which the inhibition in vivo at 10 mg/kg in the series with Rattus norvegicus [1] was determined as 13%; in the series on Rattus norvegicus [2], 28%; in the series on Rattus norvegicus [3] it was 18%.
In the case of `O=[N+]([O-])c1ccc(N2CCN(Cc3ccc4c(c3)OCCO4)CC2)cc1`, the results for the Time with Rattus norvegicus [4], with Rattus norvegicus [5] and in the series with Rattus norvegicus [6] were 23.4 s, 21.2 s and 22.6 s, respectively. Moreover, the inhibition in vivo at 10 mg/kg turned out to be 65% with Rattus norvegicus [1], 79% in the series with Rattus norvegicus [2] and 68% with Rattus norvegicus [3].
As to `c1ccc(N2CCN(Cc3ccc4c(c3)OCCO4)CC2)cc1`, the results for the inhibition in vivo at 10 mg/kg with Rattus norvegicus [1], in the series on Rattus norvegicus [2] and with Rattus norvegicus [3] were 25%, 35% and 28%, respectively.
For `Clc1cccc(N2CCN(Cc3ccc4c(c3)OCCO4)CC2)c1` the same measures were 24%, 37% and 31%.
In the case of `O=C(O)Cc1ccccc1Nc1c(Cl)cccc1Cl` [DICLOFENAC], the Time in the series with Rattus norvegicus [4] is recorded as 24.1 s; in the series with Rattus norvegicus [5], 22.3 s; in the series with Rattus norvegicus [6] it was 23.5 s. Also, the inhibition in vivo at 10 mg/kg in the series on Rattus norvegicus [1] was in the range of 50 to 52%; with Rattus norvegicus [2], 79 to 80%; with Rattus norvegicus [3] it was 41 to 42%.

The values are drawn from ChEMBL document CHEMBL4428123, “Synthesis of phenylpiperazine derivatives of 1,4-benzodioxan as selective COX-2 inhibitors and anti-inflammatory agents” (Bioorg Med Chem, 2016).
